# Reference: paper PMC4838375 (Nucleic Acids Research, 2016)
# Experiment: 15N relaxation, tumbling correlation time
# Type: physicochemical, murine
# Details: 15N relaxation (R2/R1), free protein, 600 MHz, 295 K
# Summary of the method: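 Uniformly ¹⁵N-labelled domain expressed in E. coli BL21(DE3) on ¹⁵NH₄Cl minimal medium. Typical sample 0.3–0.4 mM in 20 mM sodium phosphate pH 6.3, 0.15 M NaCl, 2 mM DTT, 50 μM ZnCl₂. R1 sampled at 13 delays (50–2000 ms), R2 at 11 (12–244 ms), with heating compensation, random order and 2.5 s recovery. Duplicates fitted to two-parameter exponentials. τc from R2/R1, using non-overlapped residues with hetNOE > 0.65.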
molecule,measurement,value
"PHDVC5HCHNSD1: Murine NSD1 PHDvC5HCH (Glu2117–Asp2207), tandem domain, human residue numbering Glu2116–Asp2206 (protein, UniProt O88491 2117-2207, looked up, fragment) REYVPPTATSPPSPGTQPKEQSSEMATQGPKKSDQPPTDATQLLPLSKKALTGSCQRPLLPERPPERTDSSSHLLDRIRDLAGSGTKSQSL",correlation time (free),7.96±0.41 ns
